Experimental data taken from ChEMBL document CHEMBL2311339, “Identification of GZD824 as an orally bioavailable inhibitor that targets phosphorylated and nonphosphorylated breakpoint cluster region-Abelson (Bcr-Abl) kinase and overcomes clinically acquired mutation-induced resistance against imatinib” (J Med Chem, 2013).
Calls of active or inactive are those of the source. The calls are words filed in the database; no cut-off is given here.

Experiments:
[1] = Cytotoxicity against mouse BA/F3 cells expressing BCR-ABL H396R mutant assessed as growth inhibition after 72 hrs by CCK-8 assay; conditions: BaF3, 72 h
[2] = Cytotoxicity against mouse BA/F3 cells expressing BCR-ABL Y253H mutant assessed as growth inhibition after 72 hrs by CCK-8 assay; conditions: BaF3, 72 h
cells [3] = conditions: Mus musculus, BaF3, 72 h
[4] = Cytotoxicity against mouse BA/F3 cells expressing BCR-ABL M351T mutant assessed as growth inhibition after 72 hrs by CCK-8 assay; conditions: BaF3, 72 h
BaF3 [5] = test: Antitumor activity against mouse BA/F3 cells expressing wild type BCR-ABL allografted in SCID mouse assessed as inhibition of tumor growth at 50 mg/kg, po qd for 14 days; assay type: functional, organism-based; design: dose 50 mg/kg
How it was run: (§1)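 Subcutaneous allograft: Ba/F3 cells stably carrying Bcr-Abl (WT or T315I), 2.5 × 10^7 cells/mL in saline, 0.2 mL into the right flank. Randomized at 100−200 mm3, n = 10 per group. Oral gavage once daily for 14 days in DMSO/Cremophor/ethanol/saline vehicle. Tumor volume (L × W²/2) every 2 days; unpaired t test versus vehicle.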

BaF3 [6] = test: Antitumor activity against mouse BA/F3 cells expressing BCR-ABL T315I mutant allografted in SCID mouse assessed as inhibition of tumor growth at 100 mg/kg/day, po qd for 14 days; assay type: functional, organism-based; how it was run: as §1
[7] = Cytotoxicity against mouse BA/F3 cells expressing BCR-ABL E255V mutant assessed as growth inhibition after 72 hrs by CCK-8 assay; conditions: BaF3, 72 h
[8] = Cytotoxicity against mouse BA/F3 cells expressing BCR-ABL F317L mutant assessed as growth inhibition after 72 hrs by CCK-8 assay; conditions: BaF3, 72 h
[9] = Cytotoxicity against mouse BA/F3 cells expressing BCR-ABL F317V mutant assessed as growth inhibition after 72 hrs by CCK-8 assay; conditions: BaF3, 72 h
[10] = Cytotoxicity against mouse BA/F3 cells expressing BCR-ABL E355G mutant assessed as growth inhibition after 72 hrs by CCK-8 assay; conditions: BaF3, 72 h
cells [11] = conditions: Mus musculus, BaF3, 72 h; remark: listed apart in the source
K562 [12] = test: Antitumor activity against human K562 cells xenografted in mouse assessed as induction of tumor stasis at 50 mg/kg, […]; assay type: functional, organism-based; design: dose 50 mg/kg
[13] = Cytotoxicity against mouse BA/F3 cells expressing BCR-ABL E359V mutant assessed as growth inhibition after 72 hrs by CCK-8 assay; conditions: BaF3, 72 h
[14] = Cytotoxicity against mouse BA/F3 cells expressing BCR-ABL E255K mutant assessed as growth inhibition after 72 hrs by CCK-8 assay; conditions: BaF3, 72 h
[15] = Cytotoxicity against mouse BA/F3 cells expressing BCR-ABL F486S mutant assessed as growth inhibition after 72 hrs by CCK-8 assay; conditions: BaF3, 72 h
cells [16] = conditions: Mus musculus, BaF3, 72 h; remark: listed apart in the source
[17] = Cytotoxicity against mouse BA/F3 cells expressing BCR-ABL Y253F mutant assessed as growth inhibition after 72 hrs by CCK-8 assay; conditions: BaF3, 72 h
[18] = Cytotoxicity against mouse BA/F3 cells assessed as growth inhibition after 72 hrs by CCK-8 assay; conditions: BaF3, 72 h
BaF3 [19] = test: Antitumor activity against mouse BA/F3 cells expressing BCR-ABL T315I mutant allografted in SCID mouse assessed as suppression of cell proliferation at 100 mg/kg/day, po qd for 10 days relative to untreated vehicle; assay type: functional, organism-based
How it was run: (§2)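 Ba/F3 cells coexpressing Bcr-Abl T315I and firefly luciferase were injected iv (2 × 10^6 cells/0.1 mL saline) into SCID nude mice. At 5−7 days, mice were imaged after ip D-luciferin under halothane and randomized by signal. Dosing was oral gavage once daily for 10 days in DMSO/Cremophor/ethanol/saline vehicle. Luminescence was imaged after dosing; survival was analysed by Kaplan−Meier with log-rank test.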

BaF3 [20] = test: Antitumor activity against mouse BA/F3 cells expressing BCR-ABL T315I mutant allografted in SCID mouse assessed as increased survival at 100 mg/kg/day, po qd for 10 days; assay type: functional, organism-based; how it was run: as §2
[21] = Cytotoxicity against mouse BA/F3 cells expressing BCR-ABL L248V mutant assessed as growth inhibition after 72 hrs by CCK-8 assay; conditions: BaF3, 72 h
K562 [22] = test: Cytotoxicity against imatinib-resistant human K562 cells expressing BCR-ABL Q252H mutant assessed as growth inhibition after 72 hrs by CCK-8 assay; assay type: functional, cell-based; conditions: K562, 72 h
How it was run: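 The K562 subline was made imatinib-resistant by 3 months of exposure to imatinib from 0.1 to 5 μM, followed by clonal selection and sequencing to confirm Q252H. Cells were seeded at about 3000 cells/well, treated 24 h later for 72 h, then given CCK-8 for 3 h. Read-out was OD450 − OD650 normalized to vehicle; IC50 is the mean of three experiments.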

U-937 = test: Cytotoxicity against human U937 cells […] assessed as growth inhibition after 72 hrs by CCK-8 assay; assay type: functional, cell-based; conditions: U-937, 72 h
How it was run: (§3)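 Log-phase human leukemia cells were seeded at about 3000 cells/well and treated 24 h later for 72 h. CCK-8 was then incubated with the cells for 3 h and read as OD450 − OD650. Viability was normalized to vehicle wells and cell-free blanks, and IC50 taken as the mean of three experiments.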

MOLT-4 = test: Cytotoxicity against human MOLT4 cells […] assessed as growth inhibition after 72 hrs by CCK-8 assay; assay type: functional, cell-based; conditions: MOLT-4, 72 h; how it was run: as §3
K562 [23] = test: Cytotoxicity against human K562 cells expressing BCR-ABL assessed as growth inhibition after 72 hrs by CCK-8 assay; assay type: functional, cell-based; conditions: K562, 72 h; how it was run: as §3
HL-60 = test: Cytotoxicity against human HL60 cells […] assessed as growth inhibition after 72 hrs by CCK-8 assay; assay type: functional, cell-based; conditions: HL-60, 72 h; how it was run: as §3
[24] = Cytotoxicity against human SUP-B15 cells expressing BCR-ABL assessed as growth inhibition after 72 hrs by CCK-8 assay; assay type: functional, cell-based; conditions: SUP-B15, 72 h; how it was run: as §3
[25] = Cytotoxicity against human KU812 cells expressing BCR-ABL assessed as growth inhibition after 72 hrs by CCK-8 assay; assay type: functional, cell-based; conditions: KU812, 72 h; how it was run: as §3
[26] = Cytotoxicity against mouse BA/F3 cells expressing wild type BCR-ABL assessed as growth inhibition after 72 hrs by CCK-8 assay; conditions: BaF3, 72 h

IC50 (cells [3]) [nM] | IC50 (cells [11]) [nM] | IC50 (cells [16]) [nM] | Compound | IC50 [1] [nM] | IC50 [2] [nM] | IC50 [4] [nM] | IC50 [7] [nM] | IC50 [8] [nM] | IC50 [9] [nM] | IC50 [10] [nM] | IC50 [13] [nM] | IC50 [14] [nM] | IC50 [15] [nM] | IC50 [17] [nM] | IC50 [18] [nM] | IC50 [21] [nM] | IC50 [26] [nM] | also measured
12200 | 3600 | 5200 | Cc1ccc(NC(=O)c2ccc(CN3CCN(C)CC3)cc2)cc1Nc1nccc(-c2cccnc2)n1 [IMATINIB] | 11100 | 12500 | 240 | > 10000 | 3300 | 9500 | 1600 | 590 | 5600 | 1000 | 9200 | 13500 | 12200 |  | TGI (BaF3 [5]): Active; TGI (BaF3 [6]): inactive; Activity (K562 [12]): inactive; Activity (BaF3 [19]): inactive; Activity (BaF3 [20]): inactive
 |  |  | CC(=O)O[C@H]1C(=O)[C@@]2(C)[C@H]([C@H](OC(=O)c3ccccc3)[C@]3(O)C[C@H](OC(=O)[C@H](O)[C@@H](NC(=O)c4ccccc4)c4ccccc4)C(C)=C1C3(C)C)[C@]1(OC(C)=O)CO[C@@H]1C[C@@H]2O [PACLITAXEL] |  |  |  |  |  |  |  |  |  |  |  |  |  |  | IC50 (K562 [22]): 7 nM; IC50 (U-937): 2.3 nM; IC50 (MOLT-4): 2.7 nM; IC50 (K562 [23]): 5.1 nM; IC50 (HL-60): 5.8 nM; IC50 [24]: 8 nM; IC50 [25]: 5.3 nM
3600 | 8 | 5.1 | Cc1nc(Nc2ncc(C(=O)Nc3c(C)cccc3Cl)s2)cc(N2CCN(CCO)CC2)n1 [DASATINIB] | 3800 | 2.3 | 0.2 | 23 | 19 | 25 | 15 | 1.3 | 3.2 | 0.9 | 17 | 2500 | 29 | 1.9 | 
16000 |  | 150 | Cc1cn(-c2cc(NC(=O)c3ccc(C)c(Nc4nccc(-c5cccnc5)n4)c3)cc(C(F)(F)F)c2)cn1 [NILOTINIB] | 21100 | 1000 | 3 | 1200 | 160 | 2900 | 130 |  | 170 | 9.5 | 1400 | 15100 | 3000 | 22 | 
